Results published in publication PMC7616001 (Journal of medicinal chemistry, 2022).
Where two headings read alike, the source gives them in different places.

Key:
[1] = test system: ROS level in HeLa cells; assay: H2DCF-DA intracellular ROS assay; format: cell-based, human; settings: 10 μM, 1-8 h
In short: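 HeLa plated at 10 × 10^3 per well, grown overnight, then exposed to 10 μM test compound for 1, 2, 4 or 8 h. Washed with PBS and loaded with 10 μM H2DCF‑DA for 30 min. Washed again, phenol red‑free DMEM added, fluorescence read immediately. Three biological replicates.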

[2] = cited from earlier work
[3] = Cyclic voltammetry; format: physicochemical; settings: acetonitrile, 0.1 M NEt4BF4
[4] = test system: A2780; settings: cited from earlier work
[5] = test system: HeLa; settings: read-out: IC50 HeLa; 72 h continuous exposure, MTT assay; cited from earlier work
[6] = test system: HeLa cells; assay: Annexin-V/PI dual staining flow cytometry; format: cell-based, human; settings: 10 μM (0.7 × IC50/24h)
[7] = test system: HeLa cells; assay: Intracellular distribution between nucleus and cytoplasm, ICP-MS; format: cell-based, human; settings: 10 μM, 24 h exposure
In short: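 5 × 10^6 HeLa per 100 mm plate, grown overnight. Exposed 24 h to 10 μM test compound, with 10 μM cisplatin as comparator. PBS‑washed, trypsinised, counted. Nuclear and cytoplasmic fractions isolated with a commercial kit. Protein measured by BCA assay, metal by ICP‑MS. Three experiments of ≥3 replicates.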

[8] = test system: A2780cis; settings: A2780Cis versus wild-type A2780; cited from earlier work
[9] = test system: HeLa; assay: MTT assay, 72 h continuous exposure, HeLa cells; format: cell-based, human; settings: read-out: IC50 HeLa; 72 h continuous exposure, MTT assay
In short: (§1)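 Ovarian lines grown in RPMI with 10% FBS and 1% penicillin/streptomycin; A2780Cis kept on 2 μM cisplatin 3 days each week. HeLa grown in DMEM with the same supplements. 3 × 10^3 cells/well, overnight, then serial dilutions of DMSO stocks (final DMSO ≤0.1%); cisplatin stock in PBS. 72 h continuous exposure, MTT 0.5 mg/mL 3 h, formazan in DMSO, A570 normalised to untreated. IC50 from curves; ≥3 independent experiments.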

[10] = test system: MEF-Bax/Bak^+/+ and MEF-Bax/Bak^−/− cell lines; assay: Cytotoxicity in MEF-Bax/Bak+/+ versus MEF-Bax/Bak−/− cells; format: cell-based, murine
[11] = test system: HeLa; assay: 72 h crystal violet; format: cell-based, human; settings: HeLa and A2780, 72 h
In short: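 Seeding and dosing as for MTT: 3 × 10^3 cells/well, overnight, final DMSO ≤0.1%, 72 h exposure. Wells washed with PBS and fixed in 4% paraformaldehyde for 15 min. Crystal violet stained, dried, dissolved in 96% ethanol and A570 read. IC50 derived from dose–response curves.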

[12] = test system: A2780cis; assay: MTT assay, 72 h continuous exposure, cisplatin-resistant A2780Cis cells; format: cell-based, human; settings: read-out: IC50 A2780cis; 72 h continuous exposure, MTT assay
In short: as §1

[13] = test system: PARP, p53, cleaved caspase 3 in HeLa cells; assay: Western blot of apoptosis-related marker proteins; format: cell-based, human; settings: 24 h, cisplatin 10 μM, 1 at 1/4 × IC50 to IC50
In short: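 ~2 million HeLa per 60 mm dish, grown to 80–90% confluency, treated 24 h at 10, 20 or 40 μM. Lysed in RIPA buffer with protease inhibitors. Membranes blocked with 2% skim milk in 0.1% Tween 20 for 30 min. Primary antibody 1:1000 overnight at 4 °C; HRP secondary antibody.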

[14] = test system: A2780; assay: MTT assay, 72 h continuous exposure, A2780 cells; format: cell-based, human; settings: read-out: IC50 A2780; 72 h continuous exposure, MTT assay
In short: as §1

[15] = read-out: IC50 in A2780 cells, reported antitumor activities

In the case of O=C(CC(=O)C(F)(F)F)[c-]1cccc1.[Fe+2].c1cc[cH-]c1 [Compound L1, 4,4,4-trifluoro-1-ferrocenylbutane-1,3-dione], the “intracellular ROS level (H2DCF-DA)” value [1] is listed as “unable to elevate the level of intracellular ROS”, the pKa [2] is listed as 6.5 and the “oxidation potential (vs Fc^+/0)” value [3] is listed as 287 mV. The IC50 ([4]; read-out: IC50 A2780, 72 h, MTT assay) was 11.4 ± 2 µM and the IC50 [5] was 23 µM.
In the case of N.N.[Cl][Pt][Cl] [cisplatin, reference compound], the “AV^+/PI^− cells (early apoptosis)” value [6] is listed as 13.4%, the “metal content in nuclear fraction relative to cytoplasmic fraction” value [7] is listed as “equally distributed between the cytoplasm and nucleus” and the “resistance factor, RF” value [8] is listed as 9.7. The IC50 [9] was 3 ± 0.1 µM, the “IC50 in MEF-Bax/Bak^−/− compared to MEF-Bax/Bak^+/+ cells” value [10] was 2.5 fold and the “IC50 from CV assay compared to IC50 from MTT assay” value [11] was “comparable”. The IC50 [12] was 6.7 ± 0.1 µM, the “apoptosis markers (PARP cleavage, p53, cleaved caspase 3)” value [13] was “cleavage of PARP and sharp upregulation of P53 and cleaved caspase 3” and the IC50 [14] was 0.8 ± 0.1 µM.
O=C1[O][Pt]2([NH][C@@H]3CCCC[C@H]3[NH]2)[O]C1=O [oxaliplatin, reference compound] showed an IC50 [9] of 2.1 ± 0.3 µM.
For “[Ru(η^6-arene)(PTA)-(4,4,4-trifluoro-1-(4-chlorophenyl)-1,3-butanedionato)]”, the IC50 [4, 15] is given as 34.8 µM.
For [Ru(η^6-arene)Cl(curcuminato)], the IC50 [4, 15] is listed as 23.4 µM.
